Assay [1] deals with Probable G-protein coupled receptor 34 (Mus musculus, UniProt Q9R1K6). The experiment in a line: (§1) Agonist activity at mouse GPR34 expressed in HEK293 cells co-transfected with AP-TGFalpha/Galphaq/i1 assessed as induction of ectodomain shedding of membrane bound AP-TGFalpha after 1 hr by p-NPP substrate based microplate reader analysis. In kind it is cell-based. In a few lines: (§2)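 HEK293 cells transiently transfected with AP-TGFα, chimeric Gα and mouse GPR34 vectors, then treated with compound. Empty-vector cells (AP-TGFα plus chimeric Gα) served as background. Receptor-specific AP-TGFα release was taken after subtracting that background, and concentration-response curves gave EC50 and Emax. Mean and SEM of 3−8 independent experiments.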
Probable G-protein coupled receptor 34 (Mus musculus, UniProt Q9R1K6), sequence (Q9R1K6 whole entry, the tested form may be a part): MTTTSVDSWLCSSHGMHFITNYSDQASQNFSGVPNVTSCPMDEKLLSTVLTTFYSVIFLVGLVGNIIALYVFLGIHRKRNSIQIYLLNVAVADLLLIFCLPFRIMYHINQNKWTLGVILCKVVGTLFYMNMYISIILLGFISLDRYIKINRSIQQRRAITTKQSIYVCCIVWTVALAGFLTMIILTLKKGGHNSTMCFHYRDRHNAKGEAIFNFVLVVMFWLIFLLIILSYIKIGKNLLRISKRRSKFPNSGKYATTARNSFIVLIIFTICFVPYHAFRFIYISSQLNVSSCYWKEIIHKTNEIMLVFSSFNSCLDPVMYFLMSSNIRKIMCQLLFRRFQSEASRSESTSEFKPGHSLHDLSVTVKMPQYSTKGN

The target in assay [2] is Putative P2Y purinoceptor 10 (Mus musculus, UniProt Q8BFU7). Nature of the assay: Agonist activity at mouse P2Y10 expressed in HEK293 cells co-transfected with AP-TGFalpha/Galphaq/i1 assessed as induction of ectodomain shedding of membrane bound AP-TGFalpha after 1 hr by p-NPP substrate based microplate reader analysis. In kind it is cell-based. In a few lines:
(§3)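 Run the same way as the GPR34 shedding assay, but with a mouse P2Y10 expression vector in HEK293 cells alongside AP-TGFα and chimeric Gα. Receptor-specific AP-TGFα release was found by subtracting the empty-vector background. EC50 and Emax came from concentration-response curves. Mean and SEM of 3−8 independent experiments.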

For assay [3], the target named is T1, G protein-coupled receptor 34b (Danio rerio, UniProt B0S6P9).
T1 sequence (B0S6P9 whole entry): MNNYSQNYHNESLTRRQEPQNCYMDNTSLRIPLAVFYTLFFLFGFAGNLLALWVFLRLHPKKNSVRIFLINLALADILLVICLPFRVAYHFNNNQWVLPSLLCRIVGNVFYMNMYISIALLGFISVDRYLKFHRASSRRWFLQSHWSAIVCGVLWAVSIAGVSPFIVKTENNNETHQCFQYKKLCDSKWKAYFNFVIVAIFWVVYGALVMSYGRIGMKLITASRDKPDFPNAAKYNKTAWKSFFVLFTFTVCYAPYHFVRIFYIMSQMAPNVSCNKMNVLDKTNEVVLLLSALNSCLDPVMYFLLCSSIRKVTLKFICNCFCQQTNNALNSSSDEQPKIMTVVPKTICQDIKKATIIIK
The experiment in a line: Agonist activity at zebrafish GPR34 type b expressed in HEK293 cells co-transfected with AP-TGFalpha/Galphaq/i1 assessed as induction of ectodomain shedding of membrane bound AP-TGFalpha after 1 hr by p-NPP substrate based microplate reader analysis. It counts as cell-based.

The target in assay [4] is T2, G protein-coupled receptor 34a (Danio rerio, UniProt Q6XCC7).
T2 sequence (Q6XCC7 whole entry): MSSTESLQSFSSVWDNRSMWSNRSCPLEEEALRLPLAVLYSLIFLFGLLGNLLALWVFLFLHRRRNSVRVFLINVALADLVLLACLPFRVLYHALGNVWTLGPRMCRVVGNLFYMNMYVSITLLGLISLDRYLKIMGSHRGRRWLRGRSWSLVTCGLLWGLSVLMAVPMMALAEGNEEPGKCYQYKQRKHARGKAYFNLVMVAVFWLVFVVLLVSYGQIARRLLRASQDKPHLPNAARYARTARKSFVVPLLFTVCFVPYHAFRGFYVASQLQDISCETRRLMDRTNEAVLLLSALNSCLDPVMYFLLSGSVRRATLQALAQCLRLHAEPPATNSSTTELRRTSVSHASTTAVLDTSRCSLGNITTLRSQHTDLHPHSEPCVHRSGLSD
The experiment in a line: Agonist activity at zebrafish GPR34 type a expressed in HEK293 cells co-transfected with AP-TGFalpha/Galphaq/i1 assessed as induction of ectodomain shedding of membrane bound AP-TGFalpha after 1 hr by p-NPP substrate based microplate reader analysis. In kind it is cell-based.

In assay [5] the target is Putative P2Y purinoceptor 10 (Mus musculus) (UniProt Q8BFU7). Nature of the assay: Agonist activity at mouse P2Y10 expressed in HEK293 cells co-transfected with AP-TGFalpha/Galphaq/i1 assessed as induction of ectodomain shedding of membrane bound AP-TGFalpha after 1 hr by p-NPP substrate based microplate reader analysis relative to positive control. In kind it is cell-based. In a few lines:
as §3

The target is the same in assay [6]. Nature of the assay: Agonist activity at mouse P2Y10 expressed in HEK293 cells co-transfected with AP-TGFalpha/Galphaq/i1 assessed as induction of ectodomain shedding of membrane bound AP-TGFalpha after 1 hr by p-NPP substrate based microplate reader analysis relative to control. It counts as cell-based. In a few lines: as §3
Assay [7] addresses Probable G-protein coupled receptor 34 (Homo sapiens, UniProt Q9UPC5). The experiment in a line: Agonist activity at human GPR34 expressed in HEK293 cells co-transfected with AP-TGFalpha/Galphaq/i1 assessed as induction of ectodomain shedding of membrane bound AP-TGFalpha after 1 hr by p-NPP substrate based microplate reader analysis. It counts as cell-based.
Assay [8] has as its target Probable G-protein coupled receptor 34 (Mus musculus) (UniProt Q9R1K6). The experiment in a line: Agonist activity at mouse GPR34 expressed in HEK293 cells co-transfected with Galphaq/i1 assessed as increase in calcium influx by calcium 5 dye based FLIPR assay. It counts as functional, cell-based. In a few lines:
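Mouse GPR34-expressing HEK293 cells were monitored for calcium influx after compound was added at 100 nM or 10 nM. Each run was done in triplicate and reported as mean and S.D.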

In assay [9] the target is T3, G protein-coupled receptor 34a (Danio rerio) (UniProt Q6XCC7).
T3 sequence (whole entry): T2 sequence (Q6XCC7 whole entry)
The experiment in a line: Agonist activity at zebrafish GPR34 type a expressed in HEK293 cells co-transfected with AP-TGFalpha/Galphaq/i1 assessed as induction of ectodomain shedding of membrane bound AP-TGFalpha after 1 hr by p-NPP substrate based microplate reader analysis relative to control. It counts as cell-based.

Assay [10] deals with Probable G-protein coupled receptor 34 (Mus musculus) (UniProt Q9R1K6). Nature of the assay: Agonist activity at mouse GPR34 expressed in HEK293 cells co-transfected with AP-TGFalpha/Galphaq/i1 assessed as induction of ectodomain shedding of membrane bound AP-TGFalpha after 1 hr by p-NPP substrate based microplate reader analysis relative to positive control. It counts as cell-based. In a few lines:
as §2

Assay [11] has the same target. Nature of the assay: Agonist activity at mouse GPR34 expressed in HEK293 cells co-transfected with AP-TGFalpha/Galphaq/i1 assessed as induction of ectodomain shedding of membrane bound AP-TGFalpha after 1 hr by p-NPP substrate based microplate reader analysis relative to control. It counts as cell-based. In a few lines: as §2
The target of assay [12] is T4, G protein-coupled receptor 34b (Danio rerio) (UniProt B0S6P9).
T4 sequence (whole entry): T1 sequence (B0S6P9 whole entry)
Nature of the assay: Agonist activity at zebrafish GPR34 type b expressed in HEK293 cells co-transfected with AP-TGFalpha/Galphaq/i1 assessed as induction of ectodomain shedding of membrane bound AP-TGFalpha after 1 hr by p-NPP substrate based microplate reader analysis relative to control. In kind it is cell-based.

Assay [13] addresses Probable G-protein coupled receptor 34 (Mus musculus) (UniProt Q9R1K6). The assay is described as §1. In kind it is cell-based. In a few lines:
as §2

The source made the active and inactive calls. The rule behind the calls is not given here. A value given as a limit tells only on which side of the number the result lay.

Probable G-protein coupled receptor 34 (Mus musculus), sequence (Q9R1K6 whole entry, the tested form may be a part): as the sequence (Q9R1K6 whole entry, the tested form may be a part) above
Putative P2Y purinoceptor 10 (Mus musculus), sequence (Q8BFU7 whole entry, the tested form may be a part): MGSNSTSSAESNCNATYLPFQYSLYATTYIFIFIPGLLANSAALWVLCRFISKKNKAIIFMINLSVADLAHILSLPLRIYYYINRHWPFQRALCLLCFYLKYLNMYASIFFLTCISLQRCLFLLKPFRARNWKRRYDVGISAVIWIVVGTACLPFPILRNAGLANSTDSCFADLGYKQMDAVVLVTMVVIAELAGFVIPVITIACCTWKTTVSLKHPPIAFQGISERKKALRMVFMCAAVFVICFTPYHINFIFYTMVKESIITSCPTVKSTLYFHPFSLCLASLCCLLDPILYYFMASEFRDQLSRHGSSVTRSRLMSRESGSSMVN
Putative P2Y purinoceptor 10, sequence (Q8BFU7 whole entry, the tested form may be a part): as above
Probable G-protein coupled receptor 34 (Homo sapiens, UniProt Q9UPC5), sequence (Q9UPC5 whole entry, the tested form may be a part): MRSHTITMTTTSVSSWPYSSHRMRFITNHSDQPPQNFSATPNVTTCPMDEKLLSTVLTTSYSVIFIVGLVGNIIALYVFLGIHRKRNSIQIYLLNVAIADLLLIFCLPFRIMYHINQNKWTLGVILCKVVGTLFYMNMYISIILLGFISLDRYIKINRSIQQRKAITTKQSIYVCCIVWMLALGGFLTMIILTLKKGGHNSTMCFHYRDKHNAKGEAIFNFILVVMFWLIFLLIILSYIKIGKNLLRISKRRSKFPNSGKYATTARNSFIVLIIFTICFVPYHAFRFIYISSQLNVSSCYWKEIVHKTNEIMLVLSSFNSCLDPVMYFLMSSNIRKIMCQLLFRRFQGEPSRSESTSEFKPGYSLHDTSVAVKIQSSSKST

Regarding `CCCCCCCCCCCOc1ccccc1CCC(=O)O[C@@H]1CCOC[C@H]1OP(=O)(O)OC[C@H](N)C(=O)O`, the EC50 in [1] (read-out: EC50) is 0.83 nM; in assay [2], 1 nM; in assay [3], 12 nM; in assay [4], 510 nM; in assay [7], 0.75 nM. Further, the fold change (FC) worked out at 1.7 in assay [5] (filed as agonist) and 100 in assay [10] (filed as agonist). The Emax was determined as 10.6% in [6], 14% in assay [9], 10.3% in [11] and 25% in assay [12]. The outcome in assay [8] (filed as agonist) was Active.
Consider `CCCCCCCC/C=C\CCCCCCCC(=O)OC[C@@H](O)COP(=O)(O)OC[C@H](N)C(=O)O`, for which the EC50 in assay [2] was 20 nM; in assay [3], 3.5 nM; in assay [4] it was 130 nM. Further, the Emax was found to be 13.6% in [6], 22.1% in [9] and 25.1% in [12].
`CCCCCCCCCCCOc1ccccc1CCC(=O)O[C@H]1CCOC[C@@H]1OP(=O)(O)OC[C@H](N)C(=O)O`: the values for the half-maximal effective concentration (EC50) entry in assay [1] (hek293) and in [2] were “Not Active” and 12 nM, respectively. Also, in [13], the pEC50 entry was “inactive”. For the same compound, in [5] (filed as agonist), the fold change (FC) worked out at 0.14. In addition, the maximal response (Emax) in assay [6] came out at 11.1%. Further, the outcome in assay [8] was inactive. For the same compound, the “fold change (FC)” value in [10] is “inactive”. Besides, the Emax entry in assay [11] was “inactive”.
Regarding `CCCCCCCC/C=C\CCCCCCCC(=O)O[C@@H](C)COP(=O)(O)OC[C@H](N)C(=O)O`, the EC50 in assay [1] (read-out: EC50) is above 3000 nM; in assay [2], 390 nM. Moreover, the fold change (FC) in [5] (filed as agonist) was found to be 0.0034. Besides, in [6], the Emax came to 11.6%. Moreover, the “fold change (FC)” value in assay [10] was “inactive”. Also, in assay [11], the Emax entry was “inactive”.
Consider `CCCCCCCCCCCOc1ccccc1CCC(=O)OCCOP(=O)(O)OC[C@H](N)C(=O)O`, for which the EC50 in assay [1] (read-out: EC50) is 330 nM; in assay [2], 5.7 nM. Further, the fold change (FC) in [5] (filed as agonist) was determined as 0.32; in assay [10] (filed as agonist), 0.12. In addition, the Emax worked out at 12.7% in assay [6] and 4.8% in [11].
For `CCOC[C@H](COC(=O)CCc1ccccc1OCc1cccc(Oc2ccccc2)c1)OP(=O)(O)OC[C@H](N)C(=O)O`, the half-maximal effective concentration (EC50) in assay [1] (read-out: EC50) is 5 nM; in assay [2] it was above 3000 nM; in [3], 1200 nM; in assay [4] it was above 3000 nM.
As for `CCCCCCCC/C=C\CCCCCCCC(=O)OC[C@H](COC)OP(=O)(O)OC[C@H](N)C(=O)O`, the half-maximal effective concentration (EC50) was 620 nM in assay [1] (read-out: EC50) and above 3000 nM in assay [2]. Besides, the “fold change (FC)” value in assay [5] was “inactive”. The Emax entry in [6] was “inactive”. Further, the fold change (FC) in [10] (filed as agonist) came out at 0.13. Further, the Emax in [11] worked out at 7.5%.
In the case of `CCCCCCCCCCCOc1ccccc1CCC(=O)O[C@H]1COCC[C@@H]1OP(=O)(O)OC[C@H](N)C(=O)O`, the EC50 in assay [1] (read-out: EC50) was above 3000 nM; in [2], 150 nM. Moreover, the fold change (FC) in assay [5] (filed as agonist) turned out to be 0.0085. Also, in assay [6], the Emax was found to be 12.4%. Moreover, the “fold change (FC)” value in assay [10] was “inactive”. Besides, the Emax result in assay [11] was “inactive”.
On to `CCCCCCCC/C=C\CCCCCCCC(=O)O[C@H](COC)COP(=O)(O)OC[C@H](N)C(=O)O`, for which the EC50 stood at 160 nM in assay [1] (read-out: EC50) and 70 nM in assay [2]. The fold change (FC) in assay [5] (filed as agonist) was found to be 0.0088; in [10] (filed as agonist), 0.52. Moreover, the Emax in [6] is 2.5%; in assay [11] it was 9.7%.

Values taken from ChEMBL document CHEMBL4725358 (J Med Chem, 2020).
